Test results: ChEMBL document CHEMBL1154006, “Optimisation of a series of potent, selective and orally bioavailable GlyT1 inhibitors” (Bioorg Med Chem Lett, 2009)

Tests used:
[1] = target: T1, Sodium- and chloride-dependent glycine transporter 1 (Homo sapiens, UniProt P48067); test: Inhibition of [3H]glycine uptake at human glycine transporter 1 expressed in human JAR cells after 3 hrs by scintillation counting; format: cell-based
T1 sequence (P48067 whole entry): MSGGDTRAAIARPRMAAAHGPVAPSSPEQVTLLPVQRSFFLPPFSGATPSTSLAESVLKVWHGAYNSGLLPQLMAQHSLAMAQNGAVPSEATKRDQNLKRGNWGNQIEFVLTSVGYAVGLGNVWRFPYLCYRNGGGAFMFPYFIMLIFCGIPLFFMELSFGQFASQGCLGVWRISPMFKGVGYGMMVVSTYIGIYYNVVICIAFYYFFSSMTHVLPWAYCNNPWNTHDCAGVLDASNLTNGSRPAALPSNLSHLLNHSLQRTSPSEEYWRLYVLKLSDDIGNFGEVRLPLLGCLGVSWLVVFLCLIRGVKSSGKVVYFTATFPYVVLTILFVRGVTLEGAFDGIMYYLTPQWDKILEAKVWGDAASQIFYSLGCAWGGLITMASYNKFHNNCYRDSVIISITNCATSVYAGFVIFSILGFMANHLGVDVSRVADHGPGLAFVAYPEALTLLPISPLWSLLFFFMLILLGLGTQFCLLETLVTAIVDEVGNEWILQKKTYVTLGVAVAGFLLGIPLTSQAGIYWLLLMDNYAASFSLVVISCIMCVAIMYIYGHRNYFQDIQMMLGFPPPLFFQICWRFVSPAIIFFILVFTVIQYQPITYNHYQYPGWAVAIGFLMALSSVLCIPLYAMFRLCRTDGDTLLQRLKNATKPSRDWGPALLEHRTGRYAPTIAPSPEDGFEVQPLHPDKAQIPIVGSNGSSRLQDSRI

[2] = Metabolic stability in rat liver microsomes assessed as parent compound turnover at 1 uM after 15 mins; format: ADME, Microsome; conditions: read-out: Stability
How it was run: (§1)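 Test compounds at 1 μM incubated at 37 °C for 15 min with liver microsomes (rat, dog or human) at 0.5 mg/ml protein. Cosolvent was 0.99% MeCN + 0.01% DMSO. Read-out is % turnover of parent.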

[3] = Metabolic stability in dog liver microsomes assessed as parent compound turnover at 1 uM after 15 mins; format: ADME, Canis lupus familiaris, Microsome; conditions: read-out: Stability; how it was run: as §1
[4] = Metabolic stability in human liver microsomes assessed as parent compound turnover at 1 uM after 15 mins; format: ADME, Microsome; conditions: read-out: Stability; how it was run: as §1
[5] = target: T2, Sodium- and chloride-dependent glycine transporter 2 (Homo sapiens, UniProt Q9Y345); test: Inhibition of human glycine transporter 2
T2 sequence (Q9Y345 whole entry): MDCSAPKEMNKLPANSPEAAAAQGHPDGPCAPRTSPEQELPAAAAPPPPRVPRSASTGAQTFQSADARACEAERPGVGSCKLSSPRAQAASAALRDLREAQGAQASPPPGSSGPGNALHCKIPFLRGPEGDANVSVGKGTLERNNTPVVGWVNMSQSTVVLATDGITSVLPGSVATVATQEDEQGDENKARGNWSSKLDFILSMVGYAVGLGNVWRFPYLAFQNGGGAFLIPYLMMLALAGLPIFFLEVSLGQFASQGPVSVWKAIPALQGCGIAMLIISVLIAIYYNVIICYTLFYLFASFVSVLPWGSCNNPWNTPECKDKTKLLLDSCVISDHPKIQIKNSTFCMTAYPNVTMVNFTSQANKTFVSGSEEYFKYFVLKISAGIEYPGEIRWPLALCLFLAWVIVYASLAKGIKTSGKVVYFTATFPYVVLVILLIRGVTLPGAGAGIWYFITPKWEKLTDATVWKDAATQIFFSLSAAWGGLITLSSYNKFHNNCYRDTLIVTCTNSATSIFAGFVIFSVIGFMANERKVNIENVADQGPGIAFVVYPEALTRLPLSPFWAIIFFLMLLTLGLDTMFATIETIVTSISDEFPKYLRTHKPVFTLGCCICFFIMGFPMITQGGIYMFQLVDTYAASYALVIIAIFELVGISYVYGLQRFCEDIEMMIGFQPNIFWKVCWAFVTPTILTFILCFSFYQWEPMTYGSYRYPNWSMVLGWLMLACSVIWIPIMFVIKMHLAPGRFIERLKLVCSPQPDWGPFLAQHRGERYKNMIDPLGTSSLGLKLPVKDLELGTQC

[6] = target: T3, Sodium- and chloride-dependent glycine transporter 1 (Homo sapiens) (UniProt P48067); test: Inhibition of [3H]glycine uptake at human glycine transporter 1 expressed in human JAR cells at 3 uM after 3 hrs by scintillation counting; format: cell-based
T3 sequence (whole entry): T1 sequence (P48067 whole entry)

[7] = Half life in Sprague-Dawley rat at 0.1 mg/kg, iv and 1 mg/kg, po; format: ADME, organism-based; conditions: in vivo
How it was run: (§2)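 Six male Sprague-Dawley rats were used. Three received 0.1 mg/kg i.v. and three received 1 mg/kg p.o.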

Mus musculus = test: Ex vivo occupancy of glycine transporter 1 in po dosed mouse; format: functional
[8] = Bioavailability in Sprague-Dawley rat at 0.1 mg/kg, iv and 1 mg/kg, po; format: ADME, organism-based; conditions: in vivo; how it was run: as §2
[9] = Clearance in Sprague-Dawley rat at 0.1 mg/kg, iv and 1 mg/kg, po; format: ADME, organism-based; conditions: in vivo; how it was run: as §2
[10] = Volume of distribution in Sprague-Dawley rat at 0.1 mg/kg, iv and 1 mg/kg, po; format: ADME, organism-based; conditions: in vivo; how it was run: as §2
[11] = Plasma clearance in Sprague-Dawley rat at 0.1 mg/kg, iv and 1 mg/kg, po; format: ADME, organism-based; how it was run: as §2
[12] = Volume of distribution at steady state in Sprague-Dawley rat at 0.1 mg/kg, iv and 1 mg/kg, po; format: ADME, organism-based; conditions: in vivo, read-out: Vdss; how it was run: as §2
Rattus norvegicus = test: In vivo occupancy of glycine transporter 1 in rat; format: functional

SMILES	IC50 [1]	metabolised at 0.25 h, 1 µM [2]	metabolised at 0.25 h, 1 µM [3]	metabolised at 0.25 h, 1 µM [4]	other results
O=C(NCC1(CC2CC2)CN(S(=O)(=O)c2c[nH]nn2)C1)c1ccc(Cl)cc1Cl	871 nM				
O=C(NCC1(c2ncccc2F)CCN(S(=O)(=O)c2cccs2)CC1)c1ccc(Cl)cc1Cl	125 nM	98%	72%		
Cn1cc(S(=O)(=O)N2CCC(CNC(=O)c3ccc(Cl)cc3Cl)(CC3CC3)CC2)cn1	10.3 nM	5%	38%	10%	IC50 [5]: > 10000 nM
Cn1cnc(S(=O)(=O)N2CCC(CNC(=O)c3ccc(Cl)cc3Cl)(CC3CC3)CC2)n1					inhibition [6]: 13%
CCn1cc(S(=O)(=O)N2CC(CNC(=O)c3ccc(Cl)cc3Cl)(CC3CC3)C2)nn1	2.58 nM	65%	44%	45%	
Cn1cnc(S(=O)(=O)N2CCC(CNC(=O)c3ccc(Cl)cc3Cl)(c3ncccc3F)CC2)c1	1.74 nM	30%	21%		IC50 [5]: > 10000 nM
Cn1cc(S(=O)(=O)N2CCC(CNC(=O)c3ccc(Cl)cc3Cl)(c3ncccc3F)CC2)cn1	5.43 nM	55%	24%	42%	IC50 [5]: > 10000 nM
Cn1cc(S(=O)(=O)N2CC(CNC(=O)c3ccc(Cl)cc3Cl)(c3ncccc3F)C2)nn1	0.31 nM	15%	5%	22%	
Cc1nc(S(=O)(=O)N2CCC(CNC(=O)c3ccc(Cl)cc3Cl)(c3ncccc3F)CC2)cn1C					inhibition [6]: 31%
O=C(NCC1(c2ncccc2F)CCN(S(=O)(=O)Cc2ccccc2)CC1)c1ccc(Cl)cc1Cl					inhibition [6]: 33%
Cn1cc(S(=O)(=O)N2CCC(CNC(=O)c3ccc(Cl)cc3Cl)(c3ncccc3F)CC2)nn1	0.65 nM	6%	17%	20%	half-life [7]: 0.3 h; IC50 [5]: > 10000 nM; Occ50 (Mus musculus): 7.5 mg/kg; bioavailability [8]: 3%
Cn1cc(S(=O)(=O)N2CC(CNC(=O)c3ccc(Cl)cc3Cl)(c3ncccc3F)C2)cn1	2.95 nM	56%	< 5%	25%	
O=C(NCC1(c2ncccc2F)CCN(S(=O)(=O)c2ccccc2)CC1)c1ccc(Cl)cc1Cl					inhibition [6]: 38%
CCn1cc(S(=O)(=O)N2CCC(CNC(=O)c3ccc(Cl)cc3Cl)(CC3CC3)CC2)nn1	28.2 nM				
O=C(NCC1(c2ncccc2F)CCN(S(=O)(=O)c2cccnc2)CC1)c1ccc(Cl)cc1Cl	11.6 nM	99%	96%	99%	
Cn1cc(S(=O)(=O)N2CCC(CNC(=O)c3ccc(Cl)cc3Cl)(CC3CC3)CC2)nn1	0.32 nM	88%	34%	43%	half-life [7]: 1.1 h; IC50 [5]: > 10000 nM; clearance [9]: 39 mL/min/kg; Vd [10]: 2.2 L/kg; Occ50 (Mus musculus): <1 mg/kg; bioavailability [8]: 27%
Cn1cc(S(=O)(=O)N2CC(CNC(=O)c3ccc(Cl)cc3Cl)(CC3CC3)C2)cn1	3.62 nM	17%	70%	21%	half-life [7]: 2.4 h; IC50 [5]: > 10000 nM; Occ50 (Mus musculus): 3.8 mg/kg; clearance [11]: 46 mL/min/kg; bioavailability [8]: 48%
Cn1cc(S(=O)(=O)[C@H]2CC[C@](CNC(=O)c3ccc(Cl)cc3Cl)(CC3CC3)CC2)nn1	5.44 nM	10%		28%	Vd [12]: 2.6 L/kg; half-life [7]: 1.1 h; Occ50 (Rattus norvegicus): 3.4 mg/kg; clearance [11]: 34 mL/min/kg; bioavailability [8]: 105%
Cn1cnnc1S(=O)(=O)N1CCC(CNC(=O)c2ccc(Cl)cc2Cl)(CC2CC2)CC1	124 nM				
O=C(NCC1(c2ncccc2F)CCN(S(=O)(=O)c2ccc(Cl)s2)CC1)c1ccc(Cl)cc1Cl					inhibition [6]: 20%
Cn1nncc1S(=O)(=O)N1CC(CNC(=O)c2ccc(Cl)cc2Cl)(CC2CC2)C1	185 nM				
O=C(NCC1(c2ncccc2F)CCN(S(=O)(=O)CC2CC2)CC1)c1ccc(Cl)cc1Cl	2 nM	78%	20%	21%	
Cn1cc(S(=O)(=O)N2CC(CNC(=O)c3ccc(Cl)cc3Cl)(CC3CC3)C2)nn1	0.1 nM	88%	24%	32%	
CCCS(=O)(=O)N1CCC(CNC(=O)c2ccc(Cl)cc2Cl)(c2ncccc2F)CC1	4.33 nM	73%	25%	23%	
Cn1cc(S(=O)(=O)[C@H]2CC[C@@](CNC(=O)c3ccc(Cl)cc3Cl)(CC3CC3)CC2)nn1	1.89 nM	23%		28%	Vd [12]: 2.3 L/kg; half-life [7]: 1.8 h; Occ50 (Rattus norvegicus): 2.2 mg/kg; clearance [11]: 16 mL/min/kg; bioavailability [8]: 59%
Cn1ncc(S(=O)(=O)N2CC(CNC(=O)c3ccc(Cl)cc3Cl)(CC3CC3)C2)n1	132 nM				
O=C(NCC1(CC2CC2)CCN(S(=O)(=O)c2cn(CC(F)(F)F)nn2)CC1)c1ccc(Cl)cc1Cl	502 nM				
Cn1ncnc1S(=O)(=O)N1CCC(CNC(=O)c2ccc(Cl)cc2Cl)(CC2CC2)CC1	314 nM				
